Experimental data: ChEMBL document CHEMBL4699636, “Novel 2,7-Diazaspiro[4,4]nonane Derivatives to Inhibit Mouse and Human Osteoclast Activities and Prevent Bone Loss in Ovariectomized Mice without Affecting Bone Formation” (J Med Chem, 2020)
Calls of active or inactive are those of the source. The rule behind the calls is not given here.

Legend:
[1] = Toxicity in C57BL6/J mouse model of OVX-induced bone loss assessed as effect on osteoclast numbers per bone perimeter at 20 mg/kg, IP QD for 4 weeks; assay type: organism-based; conditions: in vivo, 672 h
In short: (§1)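 OVX mice, 12 weeks old, ip 20 mg/kg q.d. or b.i.d. for 4 weeks in CMC/Tween 80 vehicle. Distal right femur taken day 28. Static trabecular parameters measured on one 4-µm Masson-Goldner trichrome section, ROI 0.75 mm². n=10 per group, 9 in OVX+vehicle.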

Osteoclast = assay: Inhibition of resorption activity of mouse peripheral blood cell-derived osteoclasts at 5-10 uM incubated for 48 hrs by Kossa-staining based assay; assay type: functional, tissue-based; conditions: dose microM 5-10, time 48.0 hrs, in the assay text read “bone marrow-derived” for “peripheral blood cell-derived”
In short: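 Osteoclasts from C57BL/6J mouse bone marrow, M-CSF then M-CSF 30 ng/mL plus RANKL 100 ng/mL. Day-3 cells reseeded on calcium phosphate-coated wells, compound added next day in 0.5% DMSO for 48 h, 8 wells per condition. 4 wells TRAP-stained for osteoclast counts, 4 von Kossa-stained for resorbed area. Activity expressed as resorption normalized to osteoclast number.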

Mus musculus [2] = assay: Antiosteoporotic activity in C57BL6/J mouse model of OVX-induced bone loss assessed as cortical thickness level in tibial diaphysis at 20 mg/kg, ip BID for 4 weeks by microCT analysis (179.27 +/- 7.57 um); assay type: functional
Mus musculus [3] = assay: Antiosteoporotic activity in C57BL6/J mouse model of OVX-induced bone loss assessed as trabecular pattern factor level in tibial metaphysis at 20 mg/kg, ip BID for 4 weeks by microCT analysis (17.17 +/- 3.41 […]); assay type: functional
Mus musculus [4] = assay: Antiosteoporotic activity in C57BL6/J mouse model of OVX-induced bone loss assessed as trabecular number level in femoral metaphysis at 20 mg/kg, ip BID for 4 weeks by histomorphometry (2.99 +/- 0.80 /mm); assay type: functional; in short: as §1
Mus musculus [5] = assay: Antiosteoporotic activity in C57BL6/J mouse model of OVX-induced bone loss assessed as trabecular bone volume per tissue volume level in tibial metaphysis at 20 mg/kg, ip QD for 4 weeks by microCT analysis (17.49 +/- 2.91 %); assay type: functional
[6] = Toxicity in C57BL6/J mouse model of OVX-induced bone loss assessed as effect on bone formation by measuring bone formation rate per trabecular bone surface level in femoral metaphysis at 20 mg/kg, ip QD for 4 weeks by histomorphometry ([…]); assay type: organism-based; conditions: in vivo, 672 h
[7] = Toxicity in C57BL6/J mouse model of OVX-induced bone loss assessed as effect on bone formation by measuring mineralizing surface per trabecular bone surface level in femoral metaphysis at 20 mg/kg, ip QD for 4 weeks by histomorphometry (27.90 +/ 8.22 %); assay type: organism-based; conditions: in vivo, 672 h
Mus musculus [8] = assay: Antiosteoporotic activity in C57BL6/J mouse model of OVX-induced bone loss assessed as trabecular number level in femoral metaphysis at 20 mg/kg, ip QD for 4 weeks by histomorphometry (2.99 +/- 0.80 /mm); assay type: functional; in short: as §1
[9] = Toxicity in C57BL6/J mouse model of OVX-induced bone loss assessed as effect on bone formation by measuring bone formation rate per trabecular bone surface level in femoral metaphysis at 20 mg/kg, ip BID for 4 weeks by histomorphometry ([…]); assay type: organism-based; conditions: in vivo, 672 h
[10] = Toxicity in C57BL6/J mouse model of OVX-induced bone loss assessed as effect on bone formation by measuring osteocalcin level at 20 mg/kg, ip BID for 4 weeks […]; assay type: organism-based; conditions: in vivo, 672 h
[11] = molecular target: Triple functional domain protein (Homo sapiens) (UniProt O75962); assay: Inhibition of C-terminal 6-histidine tagged human TRIOGEF1 (R1232 to T1550 residues) expressed in Escherichia coli assessed as reduction in nucleotide exchange efficiency at 20 to 60 uM by N-methylanthraniloyl-GDP fluorescence based nucleotide exchange assay; conditions: dose microM 20-60
In short: (§2)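 Mant-GDP-loaded His-tagged human RAC1 at 2.0 µM with 100 nM DOCK5 (residues 1212-1642) or TRIOGEF1 (R1232-T1550), both E. coli-expressed. Buffer: 50 mM Tris pH 8, 300 mM NaCl, 2 mM MgCl2, 1 mM DTT, 1% DMSO, 25 °C. Reaction started with 100 µM GTP. Fluorescence decay read at ex 360/em 440 nm, kobs by single-exponential fit, compound at 0, 20 or 60 µM, duplicates, as % of activity.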

[12] = Toxicity in C57BL6/J mouse model of OVX-induced bone loss assessed as effect on bone formation by measuring mineralizing surface per trabecular bone surface level in femoral metaphysis at 20 mg/kg, ip BID for 4 weeks by histomorphometry (27.90 +/ 8.22 %); assay type: organism-based; conditions: in vivo, 672 h
[13] = Toxicity in C57BL6/J mouse model of OVX-induced bone loss assessed as effect on bone formation by measuring osteoblast surface per trabecular bone surface level in femoral metaphysis at 20 mg/kg, ip BID for 4 weeks by histomorphometry (5.03 +/ 2.92 %); assay type: organism-based; conditions: in vivo, 672 h; in short: as §1
[14] = system: Osteoclast (Homo sapiens); assay: Toxicity in human peripheral blood cell-derived osteoclasts assessed as reduction in osteoclasts number up to 20 uM incubated for 48 hrs by TRAP-staining based assay
Mus musculus [15] = assay: Antiosteoporotic activity in C57BL6/J mouse model of OVX-induced bone loss assessed as trabecular bone volume per tissue volume level in femoral metaphysis at 20 mg/kg, ip QD for 4 weeks by histomorphometry (11.67 +/- 2.37%); assay type: functional; in short: as §1
Mus musculus [16] = assay: Antiosteoporotic activity in C57BL6/J mouse model of OVX-induced bone loss assessed as structure model index level in tibial metaphysis at 20 mg/kg, ip BID for 4 weeks by microCT analysis (1.92 +/- 0.19); assay type: functional; conditions: dose […]
Mus musculus [17] = assay: Antiosteoporotic activity in C57BL6/J mouse model of OVX-induced bone loss assessed as trabecular thickness level in femoral metaphysis at 20 mg/kg, ip BID for 4 weeks by histomorphometry (39.96 +/- 5.42 um); assay type: functional; in short: as §1
[18] = molecular target: Dedicator of cytokinesis protein 5 (Homo sapiens, UniProt Q9H7D0); assay: Inhibition of C-terminal 6-histidine tagged human DOCK5 (1212 to 1642 residues) expressed in Escherichia coli assessed as reduction in nucleotide exchange efficiency at 20 to 60 uM by N-methylanthraniloyl-GDP fluorescence based nucleotide exchange assay; conditions: dose microM 20-60; in short: as §2
Dedicator of cytokinesis protein 5, sequence (Q9H7D0 whole entry, the tested form may be a part): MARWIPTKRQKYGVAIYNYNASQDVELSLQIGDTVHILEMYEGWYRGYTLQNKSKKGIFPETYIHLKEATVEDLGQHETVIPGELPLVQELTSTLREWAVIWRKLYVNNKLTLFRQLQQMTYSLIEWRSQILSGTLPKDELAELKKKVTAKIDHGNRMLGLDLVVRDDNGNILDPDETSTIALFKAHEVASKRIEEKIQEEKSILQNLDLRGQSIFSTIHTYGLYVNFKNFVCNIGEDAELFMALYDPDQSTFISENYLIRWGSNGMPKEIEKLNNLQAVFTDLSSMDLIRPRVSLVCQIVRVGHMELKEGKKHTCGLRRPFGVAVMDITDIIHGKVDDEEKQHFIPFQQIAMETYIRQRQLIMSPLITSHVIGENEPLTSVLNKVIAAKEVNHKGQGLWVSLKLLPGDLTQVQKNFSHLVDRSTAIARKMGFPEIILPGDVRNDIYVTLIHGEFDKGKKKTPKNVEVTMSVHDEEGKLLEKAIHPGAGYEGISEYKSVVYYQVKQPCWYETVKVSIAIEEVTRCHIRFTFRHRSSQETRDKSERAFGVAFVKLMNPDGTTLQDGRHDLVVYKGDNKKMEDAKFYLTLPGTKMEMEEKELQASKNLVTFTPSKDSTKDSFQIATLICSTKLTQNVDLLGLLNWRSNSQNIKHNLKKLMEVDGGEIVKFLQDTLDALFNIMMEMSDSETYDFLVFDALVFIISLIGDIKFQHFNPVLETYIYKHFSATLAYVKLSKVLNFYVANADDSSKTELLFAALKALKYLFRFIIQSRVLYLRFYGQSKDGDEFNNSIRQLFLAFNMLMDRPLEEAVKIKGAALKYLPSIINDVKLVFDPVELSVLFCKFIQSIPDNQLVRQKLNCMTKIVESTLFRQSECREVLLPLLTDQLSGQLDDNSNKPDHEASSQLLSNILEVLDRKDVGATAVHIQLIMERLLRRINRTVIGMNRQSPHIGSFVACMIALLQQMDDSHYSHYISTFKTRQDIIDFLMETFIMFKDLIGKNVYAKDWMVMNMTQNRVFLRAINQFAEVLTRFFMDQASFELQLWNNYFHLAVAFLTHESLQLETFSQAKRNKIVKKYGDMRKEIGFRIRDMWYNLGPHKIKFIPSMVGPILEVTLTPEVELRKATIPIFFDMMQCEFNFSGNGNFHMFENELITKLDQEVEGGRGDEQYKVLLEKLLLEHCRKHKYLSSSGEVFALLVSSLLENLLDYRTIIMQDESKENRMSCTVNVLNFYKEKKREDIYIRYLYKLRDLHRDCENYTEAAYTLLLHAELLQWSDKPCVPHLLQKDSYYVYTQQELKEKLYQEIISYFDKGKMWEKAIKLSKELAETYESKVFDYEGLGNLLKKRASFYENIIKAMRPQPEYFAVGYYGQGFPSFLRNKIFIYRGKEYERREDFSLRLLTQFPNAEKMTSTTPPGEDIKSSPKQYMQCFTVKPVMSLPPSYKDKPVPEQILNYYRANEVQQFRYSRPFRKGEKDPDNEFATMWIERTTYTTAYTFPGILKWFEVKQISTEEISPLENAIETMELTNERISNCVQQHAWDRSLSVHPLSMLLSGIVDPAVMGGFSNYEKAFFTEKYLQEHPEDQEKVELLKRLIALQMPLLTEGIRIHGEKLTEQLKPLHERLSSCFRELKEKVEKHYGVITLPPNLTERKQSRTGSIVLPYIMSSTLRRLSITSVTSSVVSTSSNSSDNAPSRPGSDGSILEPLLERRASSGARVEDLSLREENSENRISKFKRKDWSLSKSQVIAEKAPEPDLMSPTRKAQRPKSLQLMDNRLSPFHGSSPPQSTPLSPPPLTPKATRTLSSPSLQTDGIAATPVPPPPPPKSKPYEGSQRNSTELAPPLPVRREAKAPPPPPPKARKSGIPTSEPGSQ

Mus musculus [19] = assay: Antiosteoporotic activity in C57BL6/J mouse model of OVX-induced bone loss assessed as serum CTX-1 level […] at 20 mg/kg, ip BID for 4 weeks (165.38 +/- 54.93 %); assay type: functional
[20] = Toxicity in C57BL6/J mouse model of OVX-induced bone loss assessed as effect on body weight at 20 mg/kg, IP BID for 4 weeks; assay type: organism-based; conditions: in vivo, 672 h
In short: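 Body weight tracked in 12-week-old OVX C57BL6/J mice during 4 weeks of ip 20 mg/kg q.d. or b.i.d. dosing in 0.485% carboxymethylcellulose/3% Tween 80, 10 mL/kg.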

**Q.** With O=S1(=O)N(c2ccccc2)C[C@H](O)[C@]12CCN(Cc1ccc(Cl)cc1)C2 (racemic) as the compound, how does the Activity [1] read?
**A.** Non-Toxic

**Q.** And the inhibition (Osteoclast)?
**A.** Active

**Q.** And the Activity (Mus musculus [2])?
**A.** 193.5 um

**Q.** And the Activity (Mus musculus [3])?
**A.** 6.51 1/mm

**Q.** And the Activity (Mus musculus [4])?
**A.** 3.51 /millimeter

**Q.** What about the Activity (Mus musculus [5]) of the same compound?
**A.** 19.48%

**Q.** And the Activity [6]?
**A.** 184.98 um3/um2/yr

**Q.** And the Activity [7]?
**A.** 27.7%

**Q.** What about the Activity (Mus musculus [8]) of the same compound?
**A.** 2.83 /millimeter

**Q.** What about the Activity [9] of the same compound?
**A.** 157.59 um3/um2/yr

**Q.** What about the Activity [10] of the same compound?
**A.** 109.97%

**Q.** What about the inhibition [11] of the same compound?
**A.** inactive

**Q.** And the Activity [12]?
**A.** 26.07%

**Q.** And the Activity [13]?
**A.** 4.01%

**Q.** And the Activity [14]?
**A.** Non-Toxic

**Q.** And the Activity (Mus musculus [15])?
**A.** 12.02%

**Q.** And the Activity_index (Mus musculus [16])?
**A.** 1.48

**Q.** And the Activity (Mus musculus [17])?
**A.** 47.2 µm

**Q.** What about the inhibition [18] of the same compound?
**A.** 45%

**Q.** What about the Activity (Mus musculus [19]) of the same compound?
**A.** 112.71%

**Q.** And the Activity [20]?
**A.** Non-Toxic
